Data: paper PMC7862734 (Investigative Ophthalmology & Visual Science, 2021)
*: point of attachment. Biotin = O=C1N[C@H]2[C@H](CS[C@H]2CCCCC(=O)*)N1

Legend:
[1] = intravitreal, human eyes; cited from earlier work
[2] = molecular target: Kinesin-derived angiogenesis inhibitor (KAI), biotinylated (human) (UniProt Q9NQT8); assay: SPR
[3] = molecular target: cytosolic kinase domain of EGFR (Homo sapiens, UniProt P00533); assay: SPR; assay type: binding; details: protein up to 200 nM, HBS-EP, 25°C
[4] = molecular target: cytosolic kinase domain of PDGFRβ (Homo sapiens, UniProt P09619); assay: SPR; assay type: binding; details: protein up to 200 nM, HBS-EP, 25°C
Sequence of cytosolic kinase domain of PDGFRβ (P09619 554-1106 limits assumed): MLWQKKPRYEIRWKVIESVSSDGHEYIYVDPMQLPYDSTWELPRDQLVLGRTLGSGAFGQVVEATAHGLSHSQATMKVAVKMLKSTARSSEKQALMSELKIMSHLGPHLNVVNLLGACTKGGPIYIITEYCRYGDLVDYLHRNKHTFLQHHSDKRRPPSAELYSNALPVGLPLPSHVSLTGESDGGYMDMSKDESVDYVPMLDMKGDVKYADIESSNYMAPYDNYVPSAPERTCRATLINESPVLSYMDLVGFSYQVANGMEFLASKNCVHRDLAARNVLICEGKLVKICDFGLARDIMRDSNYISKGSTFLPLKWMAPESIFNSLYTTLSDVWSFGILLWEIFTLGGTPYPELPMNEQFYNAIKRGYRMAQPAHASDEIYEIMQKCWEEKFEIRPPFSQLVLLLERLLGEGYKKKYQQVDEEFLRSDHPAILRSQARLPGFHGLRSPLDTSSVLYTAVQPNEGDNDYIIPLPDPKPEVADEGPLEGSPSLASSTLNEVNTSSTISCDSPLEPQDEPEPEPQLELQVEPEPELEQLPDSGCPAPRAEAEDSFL

[5] = molecular target: cytosolic kinase domain of PDGFRα (Homo sapiens, UniProt P16234); assay: SPR; assay type: binding; details: protein up to 200 nM, HBS-EP, 25°C
Sequence of cytosolic kinase domain of PDGFRα (P16234 550-1089 limits assumed): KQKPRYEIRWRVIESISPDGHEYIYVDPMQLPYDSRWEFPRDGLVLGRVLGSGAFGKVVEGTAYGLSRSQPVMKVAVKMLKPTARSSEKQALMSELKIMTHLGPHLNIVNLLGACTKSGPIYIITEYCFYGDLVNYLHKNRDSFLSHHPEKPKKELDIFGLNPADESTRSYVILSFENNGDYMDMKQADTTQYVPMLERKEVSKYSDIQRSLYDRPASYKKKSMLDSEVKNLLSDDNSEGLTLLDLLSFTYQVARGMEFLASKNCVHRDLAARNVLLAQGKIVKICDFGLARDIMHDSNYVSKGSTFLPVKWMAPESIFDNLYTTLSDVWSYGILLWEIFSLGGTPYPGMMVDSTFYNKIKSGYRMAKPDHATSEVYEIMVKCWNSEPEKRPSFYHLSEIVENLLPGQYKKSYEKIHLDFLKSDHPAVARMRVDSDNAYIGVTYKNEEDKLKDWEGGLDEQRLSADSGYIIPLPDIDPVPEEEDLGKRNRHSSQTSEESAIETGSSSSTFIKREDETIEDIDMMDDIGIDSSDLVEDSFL

[6] = system: laser-induced CNV in C57BL/6 mice; assay: Laser-induced choroidal neovascularization; assay type: in vivo, mouse
Method in brief: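 C57BL/6 mice (7 weeks). Four 532 nm laser burns per mouse (200–355 mW, 50 µm, 70 msec). Test compound given as a daily eye drop (2 or 5 µg/eye in 5 µL PBS, days 1–14 or days 7–14) or as an intravitreal injection after laser (0.5–10 µg in 2 µL PBS), against control peptide or PBS. Day-14 OCT cross-section and ILB4-stained choroidal flat-mount area, averaged per mouse.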

Centaurin alpha (CentA) = molecular target: T1, Centaurin alpha (CentA) (Homo sapiens, UniProt O75689); assay: Pull-down assay from HUVEC lysate, Western blotting; assay type: binding; details: biotin-peptide on streptavidin beads
T1 sequence (O75689 1-374): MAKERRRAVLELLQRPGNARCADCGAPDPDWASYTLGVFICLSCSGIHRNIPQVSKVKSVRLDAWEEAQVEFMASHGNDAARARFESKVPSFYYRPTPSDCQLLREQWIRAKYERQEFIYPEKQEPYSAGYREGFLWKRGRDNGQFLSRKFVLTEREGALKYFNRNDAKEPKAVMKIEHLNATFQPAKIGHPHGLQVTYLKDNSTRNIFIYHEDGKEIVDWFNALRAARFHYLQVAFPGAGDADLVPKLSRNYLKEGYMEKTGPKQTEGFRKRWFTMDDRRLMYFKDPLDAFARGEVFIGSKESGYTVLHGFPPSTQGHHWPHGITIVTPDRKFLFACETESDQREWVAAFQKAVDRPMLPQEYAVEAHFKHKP
Method in brief: (§1)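 HUVEC at passage 3–6 grown in EGM2 and lysed. Lysate incubated with biotinylated test or control peptide captured on streptavidin beads. After washing, bound proteins and lysate input were immunoblotted with antibodies to VEGFR2 and Centaurin A.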

[7] = Biodistribution after eye drop, cryosection stained with Alexa 488-streptavidin; assay type: in vivo, mouse; details: eye drop 5 µg/eye, C57BL/6, time points 10 minutes, 30 minutes, 1 hour, 2 hours, streptavidin staining
VEGFR2 = VEGFR2 (Homo sapiens, UniProt P35968); assay: Pull-down assay from HUVEC lysate, Western blotting; assay type: binding; details: biotin-peptide on streptavidin beads
Sequence of VEGFR2 (P35968 20-1356): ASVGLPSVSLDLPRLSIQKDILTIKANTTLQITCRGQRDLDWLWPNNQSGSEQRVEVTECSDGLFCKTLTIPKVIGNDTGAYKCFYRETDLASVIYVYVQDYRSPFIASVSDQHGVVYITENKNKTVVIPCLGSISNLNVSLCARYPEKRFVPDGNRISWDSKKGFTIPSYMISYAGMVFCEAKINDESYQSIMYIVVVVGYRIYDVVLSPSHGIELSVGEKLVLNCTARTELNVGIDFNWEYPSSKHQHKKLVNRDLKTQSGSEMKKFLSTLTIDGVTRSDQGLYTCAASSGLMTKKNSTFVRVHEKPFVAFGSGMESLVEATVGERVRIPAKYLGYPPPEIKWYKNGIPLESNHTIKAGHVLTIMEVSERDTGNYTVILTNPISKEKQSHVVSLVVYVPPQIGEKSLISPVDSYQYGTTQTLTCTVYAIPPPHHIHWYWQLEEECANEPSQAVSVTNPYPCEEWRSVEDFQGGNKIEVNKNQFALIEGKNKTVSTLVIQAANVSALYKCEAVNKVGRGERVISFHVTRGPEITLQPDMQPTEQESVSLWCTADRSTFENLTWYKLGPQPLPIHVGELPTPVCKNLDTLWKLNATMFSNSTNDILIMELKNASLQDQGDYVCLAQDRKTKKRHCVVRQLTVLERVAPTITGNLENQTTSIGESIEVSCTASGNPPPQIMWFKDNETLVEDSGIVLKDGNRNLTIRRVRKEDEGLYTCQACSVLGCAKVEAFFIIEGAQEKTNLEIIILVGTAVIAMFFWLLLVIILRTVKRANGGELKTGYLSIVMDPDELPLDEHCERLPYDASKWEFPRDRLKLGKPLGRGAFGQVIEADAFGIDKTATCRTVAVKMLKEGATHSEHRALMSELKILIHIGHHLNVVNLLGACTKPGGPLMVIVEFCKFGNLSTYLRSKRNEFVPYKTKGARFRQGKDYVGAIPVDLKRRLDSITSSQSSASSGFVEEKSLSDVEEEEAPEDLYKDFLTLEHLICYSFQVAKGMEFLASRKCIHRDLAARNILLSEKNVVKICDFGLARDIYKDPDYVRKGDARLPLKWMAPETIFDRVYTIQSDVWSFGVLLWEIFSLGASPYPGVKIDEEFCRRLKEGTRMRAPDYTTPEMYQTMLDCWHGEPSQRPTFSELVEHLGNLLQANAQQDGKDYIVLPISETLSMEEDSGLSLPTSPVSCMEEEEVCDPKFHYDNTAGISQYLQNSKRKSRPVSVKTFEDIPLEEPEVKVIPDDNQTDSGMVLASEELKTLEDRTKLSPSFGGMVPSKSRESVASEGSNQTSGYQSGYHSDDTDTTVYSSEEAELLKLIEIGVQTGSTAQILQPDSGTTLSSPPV
Method in brief: as §1

[8] = molecular target: recombinant cytosolic domain (789-1356 aa) of VEGFR2 (UniProt P35968 789-1356); assay: SPR
Sequence of recombinant cytosolic domain (789-1356 aa) of VEGFR2 (P35968 789-1356): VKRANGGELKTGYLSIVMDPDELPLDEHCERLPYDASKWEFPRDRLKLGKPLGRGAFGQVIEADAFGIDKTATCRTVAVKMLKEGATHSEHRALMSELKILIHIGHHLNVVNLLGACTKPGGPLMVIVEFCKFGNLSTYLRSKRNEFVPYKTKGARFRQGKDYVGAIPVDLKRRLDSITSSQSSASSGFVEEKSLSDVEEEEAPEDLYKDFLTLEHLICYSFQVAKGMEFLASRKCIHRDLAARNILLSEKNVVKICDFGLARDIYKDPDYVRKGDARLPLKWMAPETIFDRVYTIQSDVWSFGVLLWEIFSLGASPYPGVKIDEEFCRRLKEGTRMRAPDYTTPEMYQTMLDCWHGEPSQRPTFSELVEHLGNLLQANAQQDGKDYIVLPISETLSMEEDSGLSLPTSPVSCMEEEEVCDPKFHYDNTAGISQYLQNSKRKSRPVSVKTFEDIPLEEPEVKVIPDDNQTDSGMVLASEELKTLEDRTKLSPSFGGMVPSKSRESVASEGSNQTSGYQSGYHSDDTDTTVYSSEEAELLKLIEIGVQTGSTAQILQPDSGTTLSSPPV

Q: For ranibizumab, which Aqueous half-life [1] is on record?
A: 173 h

Q: For bevacizumab, which Aqueous half-life [1] is on record?
A: 236 h

Q: Which Kd [2] does the source give for “recombinant cytosolic domain of PDGFRB (domain or fragment)” here?
A: > 200 nM

Q: For “KAI: 23 aa peptide, aa 1238-1260 of human KIF13B, minimum binding site to VEGFR2; biotinylated N-terminus, amidated C-terminus (Biotin-SRGTPVDERLFLIVRVTVQLSHP-NH2; SMILES CC[C@H](C)[C@H](NC(=O)[C@H](CC(C)C)NC(=O)[C@H](Cc1ccccc1)NC(=O)[C@H](CC(C)C)NC(=O)[C@H](CCCNC(=N)N)NC(=O)[C@H](CCC(=O)O)NC(=O)[C@H](CC(=O)O)NC(=O)[C@@H](NC(=O)[C@@H]1CCCN1C(=O)[C@@H](NC(=O)CNC(=O)[C@H](CCCNC(=N)N)NC(=O)[C@H](CO)NC(=O)CCCC[C@@H]1SC[C@@H]2NC(=O)N[C@@H]21)[C@@H](C)O)C(C)C)C(=O)N[C@H](C(=O)N[C@@H](CCCNC(=N)N)C(=O)N[C@H](C(=O)N[C@H](C(=O)N[C@H](C(=O)N[C@@H](CCC(N)=O)C(=O)N[C@@H](CC(C)C)C(=O)N[C@@H](CO)C(=O)N[C@@H](Cc1c[nH]cn1)C(=O)N1CCC[C@H]1C(N)=O)C(C)C)[C@@H](C)O)C(C)C)C(C)C)”, which “Binding of EGFR to immobilized peptide (in words)” value [3] is on record?
A: did not bind

Q: What about the “Binding of PDGFRβ to immobilized peptide (in words)” value [4] of the same molecule?
A: very weak binding

Q: What about the “Binding of PDGFRα to immobilized peptide (in words)” value [5] of the same molecule?
A: did not bind

Q: And the “Regression of developed CNV” value ([6]; eye drop 5 µg/eye daily from day 7 to day 14)?
A: effective to regress neovascularization

Q: What about the “Area of CNV measured by OCT (cross-section) vs ctrl” value ([6]; eye drop 2∼5 µg/eye daily day 1 to day 14, 200 mW laser, day 14) of the same molecule?
A: significantly reduced

Q: What about the “Effect on CNV vs PBS (OCT and ILB4 staining)” value ([6]; intravitreal injection 2 µg in 2 µL PBS after laser burn, 355 mW, C57BL/6, P = 0.045 (OCT), P = 0.034 (ILB4), one-way ANOVA) of the same molecule?
A: significantly inhibited

Q: What about the “Interaction with CentA in pull-down” value (Centaurin alpha (CentA)) of the same molecule?
A: does not bind

Q: What about the “Time at which peptide was detected in the retina and choroid” value [7] of the same molecule?
A: 30 min

Q: And the “Interaction with VEGFR2 in pull-down” value (VEGFR2)?
A: interacts

B1: Kinesin-derived angiogenesis inhibitor (KAI), biotinylated (peptide, UniProt Q9NQT8 1238-1260, looked up)
peptide: Biotin-SRGTPVDERLFLIVRVTVQLSHP-NH2
SMILES: CC[C@H](C)[C@H](NC(=O)[C@H](CC(C)C)NC(=O)[C@H](Cc1ccccc1)NC(=O)[C@H](CC(C)C)NC(=O)[C@H](CCCNC(=N)N)NC(=O)[C@H](CCC(=O)O)NC(=O)[C@H](CC(=O)O)NC(=O)[C@@H](NC(=O)[C@@H]1CCCN1C(=O)[C@@H](NC(=O)CNC(=O)[C@H](CCCNC(=N)N)NC(=O)[C@H](CO)NC(=O)CCCC[C@@H]1SC[C@@H]2NC(=O)N[C@@H]21)[C@@H](C)O)C(C)C)C(=O)N[C@H](C(=O)N[C@@H](CCCNC(=N)N)C(=O)N[C@H](C(=O)N[C@H](C(=O)N[C@H](C(=O)N[C@@H](CCC(N)=O)C(=O)N[C@@H](CC(C)C)C(=O)N[C@@H](CO)C(=O)N[C@@H](Cc1c[nH]cn1)C(=O)N1CCC[C@H]1C(N)=O)C(C)C)[C@@H](C)O)C(C)C)C(C)C
Q: With B1 as the molecule, how does the Kd [8] read?
A: 6.8 ± 0.6 nM
